Only some compounds are listed: those with a hit (about 3% of all), similar ones and a draw of the others.
AI-2 QS modul: Vibrio harveyi AI-2 quorum sensing modulators, primary screen, JMH597 strain, luminescence/OD600 ratio; Vibrio harveyi JMH597 AI-2 luminescence/OD600 ratio, 9 h; stronger effect = lower value; strain lacks LuxN and CqsS sensors; 0 = neutral-control median; activity change, % at 7.5 µM; 0.4% of 300,000 active; in the data active = activity change below about -75%, passing the limit was not always enough;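 also: luminescence divided by OD600 gain over 9 h not by final OD600 alone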
NRP1-CendR mod: modulators of CendR peptide binding to NRP-1, primary screen, biochemical, fluorescence polarization, uHTS; Neuropilin-1 (Homo sapiens), O14786; FAM-RPARPAR peptide binding to NRP-1; inhibition, % at 25 µM; 0.85% of 360,000 active;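 active = inhibition or corrected inhibition above about 18%, plus a signal ratio from 0.5 to 1.5, limit read from the data, passing the limit was not always enough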
T cruzi repl: inhibitors of intracellular T. cruzi growth, primary screen, luminescence, NIH3T3 host cells | T. cruzi beta-gal in NIH3T3, 90 h | inhibition, % (test concentration not listed) | 1.4% of 300,000 active | AID 1885, 2009;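 active = mean inhibition across valid replicates above about 55%, limit read from the data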;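 also: signal also drops with host cell toxicity which is not excluded here; 0% = plate median of DMSO wells and 100% = zero luminescence signal; higher percent means less beta-gal luminescence so fewer parasites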
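System: Mouse NIH/3T3 fibroblasts infected with β-gal-expressing T. cruzi Tulahuen C4 | Quantity: NIH/3T3 cells, 5,000 per well | Reagent: 5000 reporter trypomastigotes per well | Dosing: Compound pinned at 50 nL/well, DMSO | Schedule: 3 h host attachment, then at least 90 h co-culture | Detection: GalScreen luminescence, 60 min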
CR mimetic SO: reduction of superoxide in aged yeast, primary screen, HTS | 0.18% of 330,000 active | superoxide response (% of plate mean), % at 10 µM | AID 2690, 2010 | S. cerevisiae aged cells, superoxide DHE fluorescence; stronger effect = lower value;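 active = superoxide response under a set limit, about three screen SD below normal, cut at about 65% in these data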;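 also: yeast aged for seven days with compound at 30 °C before DHE staining; 100% = average MFI of all compound-treated wells on the plate with controls excluded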
V-ATPase pHluor: regulators of yeast V-ATPase proton pumping, primary screen, pHLuorin cytosolic pH fluorescence; S. cerevisiae; AID 504577, 2011; 0.37% of 350,000 active; response, % at 10 µM; in the data active = response mostly above about 7.3%, no sharp cut-off; inactive = mostly below about 5.4%; also: actives read high
HIF act: HIF pathway transcriptional activators, primary screen, cell-based, U2OS HRE-luciferase, luminescence; 0.32% of 300,000 active; U2OS HRE-luciferase reporter; normalized: DMSO 0%, desferrioxamine 100%; activation, % at 7.5 µM (by protocol);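 active = mean activation of at least 10% of the iron chelator positive control signal, with at least half of replicates also reaching 10%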
Active calls of the source: *.

Results for O=C(CCl)Nc1cccc(Oc2ccccc2)c1 ?
AI-2 QS modul: -6; NRP1-CendR mod: -12; T cruzi repl: 56*; CR mimetic SO: 120; V-ATPase pHluor: 1; HIF act: -1

Results for Cc1ccc(Cn2c(C(C)Nc3nc(-c4ccc(Cl)c([N+](=O)[O-])c4)cs3)nc3cc(C(F)(F)F)ccc32)cc1 (stereo unspecified) ?
AI-2 QS modul: 19; NRP1-CendR mod: 35*; T cruzi repl: 19; CR mimetic SO: 107; V-ATPase pHluor: -2; HIF act: 0

What do the screens show for `CN1CCN(CC(O)COC(c2ccccc2)c2ccccc2)CC1` (stereo unspecified)?
AI-2 QS modul: 24; NRP1-CendR mod: -1; T cruzi repl: 61*; CR mimetic SO: 97; V-ATPase pHluor: -6; HIF act: 0

What do the screens show for `CCN(CC)CC(=O)Nc1sc2c(c1C(=O)c1ccccc1OC)CCC2`?
AI-2 QS modul: 3; NRP1-CendR mod: -17; T cruzi repl: 17; CR mimetic SO: 109; V-ATPase pHluor: 2; HIF act: -2

Results for COc1ccc(CNC(=O)CN(Cc2ccc(Cl)cc2)S(=O)(=O)c2ccccc2)cc1 ?
AI-2 QS modul: 28; NRP1-CendR mod: 0; T cruzi repl: 2; CR mimetic SO: 89; V-ATPase pHluor: -4; HIF act: 0

Results for CCOC(=O)/C(=N\Nc1ccccc1)c1csc(Nc2ccc(C)cc2)n1 ?
AI-2 QS modul: 17; NRP1-CendR mod: 2; T cruzi repl: 60*; CR mimetic SO: 88; V-ATPase pHluor: -4; HIF act: 0

What do the screens show for `Cc1ccc(Cl)cc1N1CCN(C(=O)c2ccc(CN3CCOCC3)cc2)CC1`?
AI-2 QS modul: -18; NRP1-CendR mod: -4; T cruzi repl: 56*; CR mimetic SO: 98; V-ATPase pHluor: 4; HIF act: 0

Results for O=C(CSc1nc2ccccc2s1)N1N=C(c2cccs2)CC1c1ccc(F)cc1 (stereo unspecified) ?
AI-2 QS modul: 5; NRP1-CendR mod: 7; T cruzi repl: 56*; CR mimetic SO: 110; V-ATPase pHluor: -3; HIF act: 1

What do the screens show for `COc1ccc(C(C)NC(=O)C2C(=O)NC3(C)CC2c2ccccc2O3)cc1` (stereo unspecified)?
AI-2 QS modul: 3; NRP1-CendR mod: -10; T cruzi repl: -1; CR mimetic SO: 97; V-ATPase pHluor: 3; HIF act: -1

What do the screens show for `Cc1ccc(NC(=S)N(CCCN2CCOCC2)Cc2cccnc2)cc1C`?
AI-2 QS modul: 19; NRP1-CendR mod: -9; T cruzi repl: 68*; CR mimetic SO: 85; V-ATPase pHluor: 1; HIF act: 1

Results for Cc1ccc(N/C=C(\[N+](=O)[O-])S(=O)(=O)c2ccccc2)cc1 ?
AI-2 QS modul: 10; NRP1-CendR mod: 0; T cruzi repl: inconclusive; CR mimetic SO: 101; V-ATPase pHluor: -1; HIF act: 0

Results for COc1ccc(OC)c(S(=O)(=O)n2cnc3ccccc32)c1 ?
NRP1-CendR mod: 5; T cruzi repl: 2; CR mimetic SO: 104; V-ATPase pHluor: -2; HIF act: 4

What do the screens show for `CCC(NC(=O)c1cccc(Cn2cc([N+](=O)[O-])cn2)c1)c1ccc(C(C)C)cc1` (stereo unspecified)?
AI-2 QS modul: 19; NRP1-CendR mod: 4; T cruzi repl: 48; CR mimetic SO: 99; V-ATPase pHluor: 1; HIF act: 0

Results for O=C(Nc1ncc(Cc2ccccc2Cl)s1)c1ccc(-c2cccc([N+](=O)[O-])c2)o1 ?
AI-2 QS modul: 7; NRP1-CendR mod: 15; T cruzi repl: 60*; CR mimetic SO: 93; V-ATPase pHluor: 1; HIF act: 0

How did Cc1cc(C)n(C(CC(=O)N2CCc3ccccc3C2)C(=O)O)n1 (stereo unspecified) do in these assays?
AI-2 QS modul: 7; NRP1-CendR mod: -7; T cruzi repl: -4; CR mimetic SO: 99; V-ATPase pHluor: 16*; HIF act: -1

Results for O=C(NC(=S)NNC(=O)c1cccs1)c1ccccc1 ?
AI-2 QS modul: -40; NRP1-CendR mod: 11; T cruzi repl: -5; CR mimetic SO: 132; V-ATPase pHluor: 2; HIF act: 1

Results for CCOC(=O)C1=C(C)N(CCCC(=O)O)C(=O)NC1c1ccc(Br)cc1 (stereo unspecified) ?
AI-2 QS modul: 26; T cruzi repl: -21; CR mimetic SO: 101; HIF act: 0

High-throughput results: PubChem BioAssay, several laboratories
